Published values gathered from unrelated publications.
Lines come from different studies, so protocols differ.
Target: Mitogen-activated protein kinase 10 (MAPK10, Homo sapiens, UniProt P53779)

CO[C@@H]1[C@H](N(C)C(=O)c2ccccc2)C[C@H]2O[C@]1(C)n1c3ccccc3c3c4c(c5c6ccccc6n2c5c31)C(=O)NC4  inhibition (enzyme activity, inhibitor; 1 µM): 33%
C#Cc1cc(-c2cc(Nc3nc(N[C@@H](C)c4ccc(F)cn4)ncc3Cl)n[nH]2)ccc1C=O  inhibition (enzyme activity, inhibitor; 0.2 µM): 6.29%
C#Cc1cnc(Nc2ccnc(CO)c2)nc1Nc1ccccc1S(C)(=O)=NC#N (stereo not shown)  remaining signal (cell-free assay; 1 µM): 91%
CN1CCN(C(=O)c2ccc(NC(=O)Nc3ccc(N(C)c4ccnc(Nc5ccc(CS(C)(=O)=O)cc5)n4)cc3)cc2)CC1  remaining binding (binding; 1 µM): 8.6%
C1=C/COCc2cc(ccc2OCCN2CCCC2)Nc2nccc(n2)-c2cccc(c2)COC/1  remaining signal (cell-free assay; 0.1 µM): 33%
CCCCC(=O)Nc1ccc(-c2ccc3ncn(CCC)c(=O)c3c2)cn1  remaining binding (binding, competition with immobilised ligand; 0.5 µM): 80%
C=CC(=O)N1CCC([C@@H]2CCNc3c(C(N)=O)c(-c4ccc(Oc5ccccc5)cc4)nn32)CC1  inhibition (enzyme activity, inhibitor; 1 µM): 25%
COc1ccc2oc(-c3ccc4nc(N)oc4c3)c/c(=N\c3ccccc3NC(=O)CCN)c2c1  remaining binding (binding; 1 µM): 113%
C[C@H]1CC[C@H](n2c3cnccc3c3cnc(Nc4ccc5c(n4)CCN(C(=O)CO)C5)nc32)CC1  remaining signal (cell-free assay; 1 µM): 2.6%
N#Cc1ccc(NC(=O)Nc2ccccc2)cc1  remaining binding (cell-free assay, competition with immobilised ligand; 25 µM): 65%
